Data reported in ChEMBL document CHEMBL4382230, “Structure-activity relationships, biological evaluation and structural studies of novel pyrrolonaphthoxazepines as antitumor agents” (Eur J Med Chem, 2019).
Converted amounts (≈) assume the structure as drawn. The source made the active and inactive calls. The calls are words filed in the database; no cut-off is given here.

Tests used:
[1] = system: NB-4; test: Induction of differentiation in human NB4 cells at 500 nM after 24 hrs in presence of ATRA by CD11c staining-based flow cytometric analysis; assay type: functional, cell-based
How it was run: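 NB4 exposed to 0.5 μM compound together with 1 μM ATRA for 24 h. Cells stained with PE-conjugated CD11c (mouse IgG1-PE control) for 1 h at 4 °C in the dark, washed, resuspended in PBS with propidium iodide (0.25 μg/mL), then analysed by flow cytometry. Biological triplicates, mean ± S.E.M.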

[2] = system: Ca9-22; test: Cytotoxicity against human Ca9-22 cells after 24 hrs by MTT assay; assay type: functional, cell-based; settings: Ca9-22, 24 h
[3] = system: HL-60; test: Cytotoxicity against human HL60 cells assessed as reduction in cell viability after 72 hrs by alamar blue assay; assay type: functional, cell-based; settings: HL-60, 72 h
How it was run: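 HL-60 at 300,000 cells/ml treated in triplicate with compound or vehicle (0.1% v/v DMSO) for 72 h. Cells then incubated in 10% (v/v) AlamarBlue and fluorescence read at excitation 544 nm, emission 590 nm. IC50 is the mean of at least three separate determinations.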

[4] = system: A549; test: Cytotoxicity against human A549 cells assessed as reduction in cell survival at 0.1 to 10 uM after 18 hrs by MTT assay; assay type: functional, cell-based
How it was run: (§1)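 Seeded at 2,500 cells/well in medium with 10% serum. After adhesion, exposed to 0.1, 1 and 10 μM in medium with 5% serum for 18 h. Medium then replaced with fresh medium containing 1.2 mM MTT for 4 h; formazan dissolved in DMSO, absorbance at 540 nm. Results given as % of basal response.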

[5] = Chemical stability of compound in pH 7.4 aqueous solution assessed as compound remaining after 24 hrs by HPLC analysis; assay type: physicochemical; settings: read-out: Stability
[6] = system: NIH3T3; test: Cytotoxicity against mouse NIH/3T3 cells harboring MDR G185 after 48 hrs by MTT assay; assay type: functional, cell-based; settings: NIH3T3, 48 h
How it was run: (§2)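 Cells seeded at 12,000 to 17,000 per well depending on line, incubated overnight, then given serial dilutions of ligand for 48 h. MTT at 2.5 mg/mL added for 4 h at 37 °C, formazan solubilized overnight (10% SDS, 45% dimethylformamide, pH 5.5), absorbance read at 595/690 nm. IC50 from log-dose response curves; mean ± SE of three independent assays.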

[7] = system: PC-9; test: Cytotoxicity against human PC9 cells assessed as reduction in cell survival at 0.1 to 10 uM after 18 hrs by MTT assay; assay type: functional, cell-based; how it was run: as §1
[8] = target: Tubulin (Homo sapiens) (UniProt P68371+Q9H4B7+P0DPH7+P68366+Q13509+Q71U36+P04350+Q3ZCM7+P07437+P68363+Q9BQE3+Q6PEY2+Q13885+Q9BVA1+Q9BUF5); test: Binding affinity to tubulin (unknown origin) by analytical ultracentrifugation
[9] = system: B16-F1; test: Cytotoxicity against mouse B16-F1 cells assessed as reduction in cell survival at 0.1 to 10 uM after 18 hrs by MTT assay; assay type: functional, cell-based; how it was run: as §1
[10] = system: GISTT1; test: Cytotoxicity against human GISTT1 cells assessed as reduction in cell viability at 1 uM after 48 hrs by alamar blue assay; assay type: functional, cell-based
How it was run: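 GIST-T1 seeded at 4000 cells/well, exposed to 1 or 10 μM for 48 h; viability read by AlamarBlue.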

[11] = system: HL-60; test: Induction of autophagy in serum starved human HL60 cells assessed as increase in LC3B-2 levels at 10 uM after 105 mins in presence of lysosomal inhibitor chloroquine by immunoblot analysis; assay type: functional, cell-based
How it was run: (§3)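 HL-60 in serum-supplemented RPMI 1640, or starved in Earle's Balanced Salts for 15 min beforehand, then treated with 10 μM compound with or without 40 μM chloroquine for 1 h 45 min or 16 h. LC3B-II measured by immunoblot, densitometry normalized to actin, three independent experiments, Student's T-test.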

[12] = system: PC-9; test: Induction of apoptosis in human PC9 cells assessed as reduction in cyclin D1 expression at 10 uM after 18 hrs by Western blot analysis; assay type: functional, cell-based
How it was run: (§4)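 PC9 and HCC827 maintained in DMEM with 10% FBS, then exposed to 10 μM compound for 18 h in 5% serum. Caspase 3 activation and cell cycle proteins examined by western blot.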

[13] = Chemical stability of compound in pH 3 aqueous solution assessed as compound remaining after 24 hrs by HPLC analysis; assay type: physicochemical; settings: read-out: Stability
[14] = system: HL-60; test: Induction of autophagy in serum starved human HL60 cells assessed as increase in LC3B-2 levels at 10 uM after 105 mins by immunoblot analysis; assay type: functional, cell-based; how it was run: as §3
[15] = system: HL-60; test: Induction of autophagy in human HL60 cells assessed as increase in LC3B-2 levels at 10 uM after 105 mins in presence of lysosomal inhibitor chloroquine by immunoblot analysis; assay type: functional, cell-based; how it was run: as §3
[16] = Cytotoxicity against human A2780AD cells after 48 hrs by MTT assay; assay type: functional, cell-based; how it was run: as §2
[17] = system: Ca9-22; test: Induction of apoptosis in human Ca9-22 cells at 500 nM after 48 hrs by Annexin V/propidium iodide staining-based flow cytometric analysis relative to control; assay type: functional, cell-based
How it was run: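 Seeding density: NCI-H929 and Ca9.22 at 30×10^4 cells/mL, SCC4 at 15×10^4 cells/mL. Cells exposed 48 h to compound (500 nM; 50 μM in SCC4 for one compound) or vehicle (1% EtOH v/v). Annexin V/PI staining, flow cytometry, 10,000 cells gated on vehicle-treated cells. Three independent experiments, mean ± S.E.M, T-test.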

[18] = system: PC-9; test: Induction of apoptosis in human PC9 cells assessed as increase in caspase-3 expression at 10 uM after 18 hrs by Western blot analysis; assay type: functional, cell-based; how it was run: as §4
[19] = Solubility of compound in pH 3 aqueous solution after 12 hrs by HPLC analysis; assay type: physicochemical

CC(=O)OC1=C(c2cccc3ncccc23)Oc2cc3ccccc3cc2-n2cccc21
Activity [1]: Active
IC50 [2]: 31600 nM
IC50 [3]: 294 nM
Activity [4]: Active
remaining at 24 h [5]: 95.6%
IC50 [6]: 84 nM
Activity [7]: Active
Kb [8]: 7 ×10⁷ /M
Activity [9]: Active
Activity [10]: Active
Activity [11]: Active
Activity [12]: Active
remaining at 24 h [13]: 65%
Activity [14]: Active
Activity [15]: Active
IC50 [16]: 92 nM
Activity [17]: inactive
Activity [18]: Active
solubility at 12 h [19]: 210 µM (≈ 88 µg/mL)
